The text below walks through data of ChEMBL document CHEMBL1152870, “Design and synthesis of novel dihydroquinoline-3-carboxylic acids as HIV-1 integrase inhibitors” (Bioorg Med Chem, 2009).

The term IC50 denotes the point on the concentration scale where inhibition reaches its midpoint. The term CC50 denotes the concentration that lowers cell viability or growth by half.

SMILES strings stand for the structures. Bounds are passed on as bounds.

In test [1] the target is T1, Human immunodeficiency virus type 1 integrase (Human immunodeficiency virus 1, UniProt Q7ZJM1). The test can be described thus: Inhibition of HIV1 integrase 3' processing activity by PAGE.
Test [2] concerns HCT-116. The test is described as follows: Cytotoxicity against p53 deficient human HCT116 cells after 72 hrs by MTT assay. The note with it: HCT-116, 72 h. Type of test: functional. The method in brief: (§1)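 HCT116 p53+/+ or p53−/− cells grown as monolayers in RPMI 1640 with 10% FBS and 2 mmol/L L-glutamine at 37 °C, 5% CO2, and used in exponential growth. Cells were seeded, allowed to attach, then exposed continuously to drug for 72 h. DMSO stocks were diluted in medium. MTT (0.5 mg/mL final) was added for 4 h at 37 °C and read at 570 nm. Triplicates; IC50 from log concentration versus % cells killed.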
For orientation: Formazan colour is commonly taken as a measure of viable cells.

For test [3], the target named is T1, Human immunodeficiency virus type 1 integrase. The test is described as follows: Inhibition of HIV1 integrase strand transfer activity by PAGE.
Test [4] has as its system HCT-116. The test can be described thus: Cytotoxicity against human HCT116 cells expressing p53 after 72 hrs by MTT assay. The test is classed as functional. As to conditions: HCT-116, 72 h. Summed up:
as §1

T1 sequence (Q7ZJM1 whole entry): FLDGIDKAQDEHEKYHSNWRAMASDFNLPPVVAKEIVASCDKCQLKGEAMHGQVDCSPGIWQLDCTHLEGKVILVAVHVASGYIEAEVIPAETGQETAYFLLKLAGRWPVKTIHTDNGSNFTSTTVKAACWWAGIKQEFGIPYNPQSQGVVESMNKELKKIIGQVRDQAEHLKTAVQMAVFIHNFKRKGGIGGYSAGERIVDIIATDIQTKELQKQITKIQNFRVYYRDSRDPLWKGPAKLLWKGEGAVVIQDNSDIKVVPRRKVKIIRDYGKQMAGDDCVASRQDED

`COc1ccc2c(c1)c(O)c(C(=O)O)c(=O)n2C`: the concentration for half-maximal inhibition (IC50) is 580 µM in test [1] and 320 µM in test [3]. Moreover, the CC50 in the test on HCT-116 [2] and with HCT-116 [4] was more than 10 µM in each case.

As for `CCOC(=O)c1c(O)c2cc(Cc3ccc(F)cc3)ccc2n(C)c1=O`, the IC50 in test [1] came out at 800 µM; in test [3], 220 µM. The CC50 in the test on HCT-116 [2] and in the test with HCT-116 [4] was more than 10 µM each time.

On to `CCCCCn1c(=O)c(C(=O)Nc2cc([N+](=O)[O-])ccc2O)c(O)c2ccccc21`, for which the IC50 in test [1] and in test [3] was 9 µM throughout. The CC50 in the test with HCT-116 [2] and in the test with HCT-116 [4] was more than 10 µM each time.

For `O=C(O)C(=O)CC(=O)c1cccn1Cc1ccc(F)cc1`, the CC50 in the test on HCT-116 [2] and in the test on HCT-116 [4] was more than 10 µM each time.

On to `Cn1c(=O)c(C(=O)O)c(O)c2cc(Cc3ccc(F)cc3)ccc21`, for which the values for the IC50 in test [1] and in test [3] were 23 µM and 0.9 µM, respectively. Besides, the CC50 with HCT-116 [2] and in the test with HCT-116 [4] was more than 10 µM each time.

On to `CCOC(=O)c1c(O)c2cc(Cc3ccccc3)ccc2n(C)c1=O`, for which the IC50 was determined as 275 µM in test [1] and 110 µM in test [3]. The CC50 with HCT-116 [2] and in the test with HCT-116 [4] was more than 10 µM each time.

On to `CCOC(=O)c1c(O)c2cc(OC)ccc2n(C)c1=O`, for which the IC50 in test [1] and in test [3] was more than 1000 µM each time. Besides, the CC50 in the test with HCT-116 [2] and with HCT-116 [4] was more than 10 µM throughout.

For `CCCCCn1c(=O)c(C(=O)O)c(O)c2cc(Cc3ccc(F)cc3)ccc21`, the IC50 came out at 92 µM in test [1] and 5 µM in test [3]. Besides, the CC50 in the test on HCT-116 [2] and in the test on HCT-116 [4] was more than 10 µM in each case.

Turning to `Cn1c(=O)c(C(=O)O)c(O)c2cc(Cc3ccccc3)ccc21`, the IC50 amounted to 45 µM in test [1] and 6 µM in test [3]. In addition, the CC50 with HCT-116 [2] and in the test on HCT-116 [4] was more than 10 µM throughout.

With `Cn1c(=O)c(C(=O)O)c(O)c2cc(Oc3ccccc3)ccc21`, the IC50 in test [1] came to 34 µM; in test [3] it was 14 µM. The CC50 with HCT-116 [2] and in the test with HCT-116 [4] was more than 10 µM throughout.
